Assay results published in ChEMBL document CHEMBL1126129, “Flavones. 3. Synthesis, biological activities, and conformational analysis of isoflavone derivatives and related compounds” (1992).
Activity calls are given as the source filed them. The rule behind the calls is not given here.

Legend:
Rattus norvegicus [1] = experiment: Antihypertensive activity was measured as decrease in systolic blood pressure in spontaneously hypertensive rats at 75 mg/kg, po 2 hours after dosing; NS denotes not significant; format: functional, organism-based; parameters: dose 75 mg/kg; conditions: Artery
How it was run: (§1)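 Male spontaneously hypertensive rats (Wistar-Kyoto strain), five per dose group. Systolic arterial pressure measured by indirect tail cuff. Dosing was 75 mg/kg po, or 30 mg/kg iv for one analog. Percentage fall in systolic pressure recorded at stated hours after dosing. Significance vs control at p < 0.05; non-significant falls flagged.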

Rattus norvegicus [2] = experiment: Antihypertensive activity was measured as decrease in systolic blood pressure in spontaneously hypertensive rats at 75 mg/kg, po 24 hours after dosing; NS denotes not significant; format: functional, organism-based; parameters: dose 75 mg/kg; conditions: Artery; how it was run: as §1
Rattus norvegicus [3] = experiment: Antihypertensive activity was measured as decrease in systolic blood pressure in spontaneously hypertensive rats at 75 mg/kg, po 5 hours after dosing; NS denotes not significant; format: functional, organism-based; parameters: dose 75 mg/kg; conditions: Artery; how it was run: as §1
Rattus norvegicus [4] = experiment: Antihypertensive activity was measured as decrease in systolic blood pressure in spontaneously hypertensive rats at 75 mg/kg, po 7.5 hours after dosing; NS denotes not significant; format: functional, organism-based; parameters: dose 75 mg/kg; conditions: Artery; how it was run: as §1
Rattus norvegicus [5] = experiment: In vivo inhibition of carrageenan-induced paw oedema in rats following 50 mg/kg administration.; format: functional
How it was run: (§2)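 Male Sprague-Dawley rats, housed 1 week, 160-200 g at test, groups of six. Dosed orally in 0.5% aqueous methocel 2 h before carrageenan challenge; controls got vehicle. Paw volume measured by mercury plethysmometer immediately and 3 h later. % inhibition = (Δcontrol − Δtest)/Δcontrol × 100, compared with control by analysis of variance. Usually one experiment per compound.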

Rattus norvegicus [6] = experiment: Antihypertensive activity was measured as decrease in systolic blood pressure in spontaneously hypertensive rats at 75 mg/kg, po 7.5 hours after dosing; format: functional, Artery; how it was run: as §1
Rattus norvegicus [7] = experiment: Antihypertensive activity was measured as decrease in systolic blood pressure in spontaneously hypertensive rats at 75 mg/kg, po 24 hours after dosing; format: functional, Artery; how it was run: as §1
Rattus norvegicus [8] = experiment: Antihypertensive activity was measured as decrease in systolic blood pressure in spontaneously hypertensive rats at 75 mg/kg, po 5 hours after dosing; format: functional, Artery; how it was run: as §1
Rattus norvegicus [9] = experiment: Antiinflammatory activity was measured as inhibition of carrageenan-induced paw edema in male rats at 25 mg/kg dose; format: functional; how it was run: as §2
Rattus norvegicus [10] = experiment: Antihypertensive activity was measured as decrease in systolic blood pressure in spontaneously hypertensive rats at 30 mg/kg, iv 2 hours after dosing; NS denotes not significant; format: functional, organism-based; parameters: dose 30 mg/kg; conditions: Artery; how it was run: as §1
Rattus norvegicus [11] = experiment: Antihypertensive activity was measured as decrease in systolic blood pressure in spontaneously hypertensive rats at 75 mg/kg, po 2 hours after dosing; format: functional, Artery; how it was run: as §1
Rattus norvegicus [12] = experiment: Antiinflammatory activity was measured as %inhibition of carrageenan-induced paw edema in male rats at 50 mg/kg dose; format: functional; how it was run: as §2
Rattus norvegicus [13] = experiment: Antiinflammatory activity was measured as inhibition of carrageenan-induced paw edema in male rats at 4 mg/kg dose; format: functional; how it was run: as §2
Rattus norvegicus [14] = experiment: Antiinflammatory activity was measured as %inhibition of carrageenan-induced paw edema in male rats at 25 mg/kg dose; format: functional; how it was run: as §2

SMILES | Decrease in SBP (Rattus norvegicus [1]) | inhibition in vivo at 50 mg/kg (Rattus norvegicus [5]) [%] | Decrease in SBP (Rattus norvegicus [6]) [%] | Decrease in SBP (Rattus norvegicus [8]) [%] | also measured
Cc1oc2cc(OCC(O)CN(C)C(C)C)ccc2c(=O)c1-c1ccccc1 (stereo not drawn) | inactive | 19 | – | – | Decrease in SBP (Rattus norvegicus [2]): inactive; Decrease in SBP (Rattus norvegicus [3]): inactive; Decrease in SBP (Rattus norvegicus [4]): inactive
CC(C)(C)NCCCOc1ccc2c(=O)cc(-c3ccccc3)oc2c1 | – | 34 | – | – | –
CCCCCNCCCOc1ccc2c(=O)cc(-c3ccccc3)oc2c1 | – | -9 | – | – | –
CC(C)NCCCOc1ccc2c(=O)cc(-c3ccccc3)oc2c1 | – | 41 | – | – | –
COc1c(-c2ccccc2)oc2cc(OCCCNC(C)C)ccc2c1=O | – | -2 | – | – | –
O=c1cc(-c2ccccc2)oc2cc(OCCCNC3CCCC3)ccc12 | – | 21 | – | – | –
Cc1oc2cc(OCC(O)C[N+](C)(C)C(C)C)ccc2c(=O)c1-c1ccccc1.[I-] (stereo not drawn) | inactive | 36 | 0.1 | – | Decrease in SBP (Rattus norvegicus [2]): inactive; Decrease in SBP (Rattus norvegicus [3]): inactive
CC(C)NCC(O)COc1ccc2c(=O)c(-c3ccccc3)coc2c1 (stereo not drawn) | inactive | 33 | 14 | 11 | Decrease in SBP (Rattus norvegicus [7]): 21%
O=c1c(-c2ccccc2)coc2cc(OCC(O)CNC3CCCCCCC3)ccc12 (stereo not drawn) | inactive | 21 | – | – | Decrease in SBP (Rattus norvegicus [2]): inactive; Decrease in SBP (Rattus norvegicus [3]): inactive; Decrease in SBP (Rattus norvegicus [4]): inactive; inhibition in vivo at 25 mg/kg (Rattus norvegicus [9]): 41%
Cc1oc2cc(OCC(O)CNC(C)C)ccc2c(=O)c1-c1ccccc1 (stereo not drawn) | inactive | 19 | 19 | 12 | Decrease in SBP (Rattus norvegicus [7]): 17%
CCCNCCCOc1ccc2c(=O)cc(-c3ccccc3)oc2c1 | – | 18 | – | – | –
CN(C)CCCOc1ccc2c(=O)cc(-c3ccccc3)oc2c1 | – | 13 | – | – | –
CC(C)NCC(O)COc1ccc2c(=O)c(-c3ccccc3)c(C(F)(F)F)oc2c1 (stereo not drawn) | inactive | 28 | 16 | 16 | Decrease in SBP (Rattus norvegicus [7]): 20%
O=c1cc(-c2ccccc2)oc2cc(OCCCNC3CCCCCCC3)ccc12 | – | 26 | – | – | –
CCCNCC(O)COc1cccc2c(=O)c(-c3ccccc3)coc12 (stereo not drawn) | – | – | – | – | Decrease in SBP (Rattus norvegicus [10]): inactive
CCCNCC(O)COc1ccc2c(=O)c(-c3ccccc3)c(C(F)(F)F)oc2c1 (stereo not drawn) | inactive | 22 | 12 | 11 | Decrease in SBP (Rattus norvegicus [7]): 17%
CC(C)NCC(O)COc1ccc2c(=O)cc(-c3ccccc3)oc2c1 (stereo not drawn) | – | – | 23 | 18 | Decrease in SBP (Rattus norvegicus [11]): 12%; Decrease in SBP (Rattus norvegicus [7]): 16%; inhibition in vivo at 50 mg/kg (Rattus norvegicus [12]): 14.5%
CC(C)NCC(O)COc1ccc2c(=O)c(-c3ccccc3)c(Cc3ccccc3)oc2c1 (stereo not drawn) | inactive | -3.4 | – | – | Decrease in SBP (Rattus norvegicus [2]): inactive; Decrease in SBP (Rattus norvegicus [3]): inactive; Decrease in SBP (Rattus norvegicus [4]): inactive
COc1ccc2c(c1)c(CC(=O)O)c(C)n2C(=O)c1ccc(Cl)cc1 [INDOMETHACIN] | – | – | – | – | Inhibition (Rattus norvegicus [13]): 44.6%
CC(C)NCC(O)COc1ccc2c(=O)c(-c3ccccc3)c(-c3ccccc3)oc2c1 (stereo not drawn) | – | – | 30 | 23 | Decrease in SBP (Rattus norvegicus [11]): 15%; Decrease in SBP (Rattus norvegicus [7]): 34%; inhibition in vivo at 25 mg/kg (Rattus norvegicus [14]): 32%; inhibition in vivo at 50 mg/kg (Rattus norvegicus [12]): 24.6%
CC(C)NCC(O)COc1ccc2c(=O)c(-c3ccccc3)c(C(C)C)oc2c1 (stereo not drawn) | – | 28 | 25 | 20 | Decrease in SBP (Rattus norvegicus [11]): 18%; Decrease in SBP (Rattus norvegicus [7]): 15%
Clc1cccc(Cl)c1NC1=NCCN1 [CLONIDINE] | – | – | – | 15 | –
CC(C)NCC(O)COc1ccc2c(=O)c(-c3ccccc3)c(C3CCCCC3)oc2c1 (stereo not drawn) | inactive | 24 | – | – | Decrease in SBP (Rattus norvegicus [2]): inactive; Decrease in SBP (Rattus norvegicus [3]): inactive; Decrease in SBP (Rattus norvegicus [4]): inactive
CC(C)NCC(O)COc1ccc2c(=O)c(-c3ccccc3)c(-c3ccco3)oc2c1 (stereo not drawn) | inactive | 19 | 15 | – | Decrease in SBP (Rattus norvegicus [2]): inactive; Decrease in SBP (Rattus norvegicus [3]): inactive
